# Measured values reported in ChEMBL document CHEMBL3627667, “Novel halogenated 3-deazapurine, 7-deazapurine and alkylated 9-deazapurine derivatives of L-ascorbic or imino-L-ascorbic acid: Synthesis, antitumour and antiviral activity evaluations” (Eur J Med Chem, 2015).
# What was measured:
# SW-620 = test: Antiproliferative activity against human SW620 cells incubated for 72 hrs by MTT assay; type: functional, cell-based
# In short: (§1)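 Cells seeded at 5000 per well on day 0. Test agents added in five 10-fold dilutions (0.01–100 μM) for a further 72 h, with DMSO ≤0.1% as solvent control. Growth was read by MTT and absorbance converted to percentage growth against untreated cells on the same plate. IC50 came from linear regression on dose–response curves. Quadruplicate points, three independent experiments.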
# HepG2 = test: Antiproliferative activity against human HepG2 cells incubated for 72 hrs by MTT assay; type: functional, cell-based; in short: as §1
# HeLa [1] = test: Antiproliferative activity against human HeLa cells incubated for 72 hrs by MTT assay; type: functional, cell-based; in short: as §1
# [2] = Antiproliferative activity against human MIAPaCa2 cells incubated for 72 hrs by MTT assay; type: functional, cell-based, MIA PaCa-2; in short: as §1
# [3] = Antiproliferative activity against human CEM/0 cells incubated for 72 hrs by MTT assay; type: functional, cell-based, CCRF-CEM; in short: as §1
# [4] = Antiproliferative activity against mouse L1210/0 cells incubated for 72 hrs by MTT assay; type: functional, cell-based; in short: as §1
# Sindbis virus = test: Antiviral activity against Sindbis virus expressed in African green monkey Vero cells assessed as reduction in cytopathogenicity; type: functional, organism-based
# In short: (§2)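 Confluent Vero monolayers were inoculated with 100 CCID50 of virus in the presence of 5-fold serial compound dilutions. Cytopathicity was scored once it was complete in untreated infected controls. EC50 is the concentration giving 50% reduction of virus-induced cytopathogenicity.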
# Human alphaherpesvirus 3 [5] = test: Antiviral activity against thymidine kinase deficient Varicella zoster virus 07-1 expressed in HEL cells assessed as reduction in plaque formation incubated for 5 days; type: functional, organism-based; settings: Human alphaherpesvirus 3, 07-1, HEL, 120 h
# In short: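 Confluent HEL cells in 96-well plates inoculated with TK-deficient VZV strain 07-1 at 20 PFU per well; residual virus removed after 2 h, then varying compound concentrations added in duplicate. EC50 = concentration reducing viral plaque formation by 50% versus untreated controls after 5 days.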
# Human respirovirus 3 = test: Antiviral activity against Parainfluenza virus 3 expressed in African green monkey Vero cells assessed as reduction in cytopathogenicity; type: functional, organism-based; settings: Human respirovirus 3, Vero; in short: as §2
# Coxsackievirus B4 = test: Antiviral activity against Coxsackievirus B4 expressed in African green monkey Vero cells assessed as reduction in cytopathogenicity; type: functional, organism-based; settings: Enterovirus B; in short: as §2
# [6] = Cytotoxicity against African green monkey Vero cells assessed as alteration in cell morphology by microscopy; type: cell-based; settings: chlorocebus sabaeus
# In short: (§3)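 MCC is the compound concentration causing a microscopically visible alteration of cell morphology in the cultures used for the antiviral assays.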
# Human alphaherpesvirus 3 [7] = test: Antiviral activity against Varicella zoster virus Oka expressed in HEL cells assessed as reduction in plaque formation incubated for 5 days; type: functional, organism-based; settings: Human alphaherpesvirus 3, Oka, 120 h
# In short: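 Confluent HEL cells were inoculated at 20 PFU per well of VZV. Residual virus was removed after 2 h, then compound dilutions were added in duplicate. EC50 is the concentration reducing plaque formation by 50% versus untreated controls after 5 days.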
# Punta Toro virus = test: Antiviral activity against Punta Toro virus expressed in African green monkey Vero cells assessed as reduction in cytopathogenicity; type: functional, organism-based; in short: as §2
# [8] = test system: Mammalian orthoreovirus 1; test: Antiviral activity against Reovirus 1 expressed in African green monkey Vero cells assessed as reduction in cytopathogenicity; type: functional, cell-based; settings: Mammalian orthoreovirus 1, Vero; in short: as §2
# Human betaherpesvirus 5 [9] = test: Antiviral activity against Human cytomegalovirus AD169 expressed in HEL cells assessed as reduction in plaque formation incubated for 7 days by Giemsa stain based microscopy; type: functional, organism-based; settings: Human betaherpesvirus 5, AD169, HEL, 168 h
# In short: (§4)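 Confluent HEL fibroblasts were infected at 100 PFU per well. After 2 h, residual virus was removed and compound-containing medium added, in duplicate. After 7 days at 37 °C, cells were ethanol-fixed, Giemsa-stained and examined microscopically. EC50 was read from graphic plots of % cytopathogenicity versus concentration.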
# [10] = Cytotoxicity against human HEL cells assessed as alteration in cell morphology incubated for 3 days by microscopy; type: cell-based; in short: as §3
# Human betaherpesvirus 5 [11] = test: Antiviral activity against Human cytomegalovirus Davis expressed in HEL cells assessed as reduction in plaque formation incubated for 7 days by Giemsa stain based microscopy; type: functional, organism-based; settings: Human betaherpesvirus 5, Davis, 168 h; in short: as §4
# HEL = test: Cytotoxicity against human HEL cells assessed as cell growth reduction incubated for 3 days; type: cell-based; settings: 72 h
# In short: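 HEL cells were seeded at 5 × 10^3 per well and allowed to proliferate for 24 h before compound-containing medium was added. After 3 days at 37 °C, cells were counted with a Coulter counter. CC50 (50% reduction of proliferation versus untreated controls) was estimated from graphic plots.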
# HeLa [12] = test: Cytotoxicity against human HeLa cells assessed as cell growth reduction incubated for 3 days; type: cell-based; settings: 72 h
# CFPAC-1 = test: Antiproliferative activity against human CFPAC-1 cells incubated for 72 hrs by MTT assay; type: functional, cell-based; settings: CFPAC-1, 72 h; in short: as §1
# [13] = Cytotoxicity against CRFK cells assessed as cell growth reduction incubated for 3 days; type: cell-based, Felis catus; settings: cat, 72 h
Compound,"IC50 (SW-620; Homo sapiens, SW-620, 72 h)","IC50 (HepG2; Homo sapiens, HepG2, 72 h)","IC50 (HeLa [1]; Homo sapiens, HeLa, 72 h)","IC50 ([2]; Homo sapiens, MIA PaCa-2, 72 h)","IC50 ([3]; Homo sapiens, CCRF-CEM, 72 h)","IC50 ([4]; Mus musculus, L1210/0, 72 h)",other results
Nc1nc(F)c(Cl)c2c1ncn2CCC1(O)NC(=O)C(OCc2ccccc2)=C1OCc1ccccc1 (stereo not given),59 µM,> 100 µM,39 µM,> 100 µM,–,–,–
O=C1NC(O)(/C=C\n2cc(I)c3c(Cl)ncnc32)C(OCc2ccccc2)=C1OCc1ccccc1 (stereo not given),46.9 µM,32.4 µM,> 250 µM,22.6 µM,> 250 µM,> 250 µM,–
O=C1O/C(=C\Cn2cnc3cc[nH]c3c2=O)C(OCc2ccccc2)=C1OCc1ccccc1,> 100 µM,> 100 µM,27 µM,> 100 µM,16 µM,28 µM,–
O=C1NC(O)(CCn2cnc3cc[nH]c3c2=O)C(OCc2ccccc2)=C1OCc1ccccc1 (stereo not given),90.7 µM,> 100 µM,92 µM,36.6 µM,87 µM,107 µM,–
O=C1O/C(=C\Cn2cc(I)c3c(Cl)ncnc32)C(OCc2ccccc2)=C1OCc1ccccc1 (mixture of isomers),> 100 µM,> 100 µM,65 µM,33.3 µM,> 250 µM,128 µM,–
COc1nc(OC)c2c(ccn2CCC2(O)NC(=O)C(OCc3ccccc3)=C2OCc2ccccc2)n1 (stereo not given),–,> 100 µM,–,–,87 µM,–,–
O=C1NC(O)(CCn2cnc3ccnc(Cl)c32)C(OCc2ccccc2)=C1OCc1ccccc1 (stereo not given),> 100 µM,> 100 µM,21 µM,60 µM,–,–,–
O=C1O/C(=C\Cn2cnc3ccn(C/C=C4\OC(=O)C(OCc5ccccc5)=C4OCc4ccccc4)c3c2=O)C(OCc2ccccc2)=C1OCc1ccccc1,47.2 µM,> 100 µM,5.6 µM,26.2 µM,19 µM,4.5 µM,EC50 (Sindbis virus): > 20 µM; EC50 (Human alphaherpesvirus 3 [5]): 7.6 µM; EC50 (Human respirovirus 3): > 20 µM; EC50 (Coxsackievirus B4): > 20 µM; MCC [6]: ≥ 20 µM; EC50 (Human alphaherpesvirus 3 [7]): 13.8 µM; EC50 (Punta Toro virus): 6.7 µM; EC50 [8]: > 20 µM
Nc1ccn(C[C@@H](CO)OCP(=O)(O)O)c(=O)n1 [CIDOFOVIR],–,–,–,–,–,–,EC50 (Human betaherpesvirus 5 [9]): 0.61 µM; MCC at 72 h [10]: > 300 µM; EC50 (Human betaherpesvirus 5 [11]): 0.51 µM; CC50 (HEL): 153 µM
O=c1[nH]cc(F)c(=O)[nH]1 [FLUOROURACIL],0.79 µM,55.2 µM,66.5 µM,–,–,–,–
O=C1O/C(=C\Cn2cnc3ccnc(Cl)c32)C(OCc2ccccc2)=C1OCc1ccccc1 (mixture of isomers),> 100 µM,> 100 µM,> 100 µM,> 100 µM,–,–,–
O=C1O/C(=C\Cn2cnc3cncc(Br)c32)C(OCc2ccccc2)=C1OCc1ccccc1 (mixture of isomers),32.9 µM,46.9 µM,15 µM,22.6 µM,5.7 µM,6.8 µM,–
COc1nc(OC)c2c(ccn2C/C=C2\OC(=O)C(OCc3ccccc3)=C2OCc2ccccc2)n1 (mixture of isomers),47.1 µM,> 100 µM,12 µM,33.9 µM,4.1 µM,4.7 µM,EC50 (Human betaherpesvirus 5 [9]): 4.99 µM; MCC at 72 h [10]: ≥ 20 µM; EC50 (Human betaherpesvirus 5 [11]): 1.99 µM; CC50 (HEL): 36.6 µM
O=C1NC(O)(CCn2cnc3cncc(Br)c32)C(OCc2ccccc2)=C1OCc1ccccc1 (stereo not given),> 100 µM,66.5 µM,77 µM,48.7 µM,25 µM,50 µM,–
Nc1nc(O)c2ncn(COC(CO)CO)c2n1 [GANCICLOVIR],–,–,–,–,–,–,EC50 (Human betaherpesvirus 5 [9]): 6.12 µM; MCC at 72 h [10]: > 350 µM; EC50 (Human betaherpesvirus 5 [11]): 4.72 µM; CC50 (HEL): 328 µM
Nc1ncnc2c1ncn2C[C@H](O)CO [(S)-DHPA],–,–,–,–,–,–,EC50 (Sindbis virus): > 250 µM; EC50 (Human respirovirus 3): > 250 µM; EC50 (Coxsackievirus B4): > 250 µM; MCC [6]: > 250 µM; EC50 (Punta Toro virus): > 250 µM; EC50 [8]: > 250 µM
O=C1NC(O)(CCn2cnc3ccn(CCC4(O)NC(=O)C(OCc5ccccc5)=C4OCc4ccccc4)c3c2=O)C(OCc2ccccc2)=C1OCc1ccccc1 (stereo in doubt; 18),–,> 100 µM,17 µM,5.7 µM,–,4.4 µM,IC50 (SW-620; sw-620): 69.9 µM; IC50 ([3]; ccrf-cem): 15 µM
O=C1O/C(=C\Cn2cnc3c(F)nc(F)c(Cl)c32)C(OCc2ccccc2)=C1OCc1ccccc1,55 µM,> 100 µM,> 100 µM,78 µM,–,–,EC50 (Sindbis virus): > 20 µM; EC50 (Human respirovirus 3): > 20 µM; EC50 (Coxsackievirus B4): 14.5 µM; MCC [6]: ≥ 20 µM; EC50 (Human betaherpesvirus 5 [9]): 44.7 µM; Activity (HeLa [12]): Non-toxic; EC50 (Punta Toro virus): 12 µM; MCC at 72 h [10]: > 100 µM; EC50 [8]: > 20 µM; EC50 (Human betaherpesvirus 5 [11]): 44.7 µM; CC50 (HEL): ≥ 100 µM
O=C1O/C(=C\Cn2cnc3ncc(Br)c-3c2)C(OCc2ccccc2)=C1OCc1ccccc1 (mixture of isomers),> 100 µM,> 100 µM,17 µM,> 100 µM,12 µM,15 µM,IC50 (CFPAC-1): > 100 µM
O=C1NC(O)(CCn2cnc3ccn(CCC4(O)NC(=O)C(OCc5ccccc5)=C4OCc4ccccc4)c3c2=O)C(OCc2ccccc2)=C1OCc1ccccc1 (stereo in doubt; 19),–,–,–,–,–,–,IC50 (SW-620; sw-620): 30.5 µM; IC50 ([3]; ccrf-cem): 4.9 µM; IC50 (HepG2; hepg2): 52 µM; IC50 ([4]; l1210/0): 7.6 µM; IC50 (HeLa [1]; hela): 18 µM; IC50 ([2]; mia paca-2): 4.4 µM
O=C1O/C(=C\Cn2cnc3c(Cl)c(F)nc(F)c32)C(O)=C1O (mixture of isomers),> 100 µM,> 100 µM,> 100 µM,> 100 µM,–,–,–
O=C1O/C(=C\Cn2cnc3c(Cl)c(F)nc(F)c32)C(OCc2ccccc2)=C1OCc1ccccc1 (mixture of isomers),50 µM,> 100 µM,> 100 µM,> 100 µM,–,–,EC50 (Sindbis virus): > 20 µM; Activity [13]: Non-toxic; EC50 (Human respirovirus 3): > 20 µM; EC50 (Coxsackievirus B4): > 20 µM; MCC [6]: 20 µM; EC50 (Human betaherpesvirus 5 [9]): 8.94 µM; Activity (HeLa [12]): Non-toxic; EC50 (Punta Toro virus): 12 µM; MCC at 72 h [10]: ≥ 100 µM; EC50 [8]: > 20 µM; EC50 (Human betaherpesvirus 5 [11]): 8.94 µM; CC50 (HEL): > 100 µM
NC(=O)c1ncn([C@@H]2O[C@H](CO)[C@@H](O)[C@H]2O)n1 [RIBAVIRIN],–,–,–,–,–,–,EC50 (Sindbis virus): > 250 µM; EC50 (Human respirovirus 3): 73.5 µM; EC50 (Coxsackievirus B4): > 250 µM; MCC [6]: > 250 µM; EC50 [8]: > 250 µM
